Published values gathered from unrelated publications.
Lines come from different studies, so protocols differ.
RET: Proto-oncogene tyrosine-protein kinase receptor Ret (RET, Homo sapiens, UniProt P07949)
RET V804M: Proto-oncogene tyrosine-protein kinase receptor Ret (RET, Homo sapiens, UniProt P07949, V804M)

O=C1NC(=O)N(c2ccccc2)C(=O)C1=CNc1ccc2[nH]c(=O)[nH]c2c1 gave a remaining activity of 90.6% (RET; enzyme activity; inhibitor; radiometric; 10 µM).
The inhibition of C#Cc1n[nH]c2c(-c3cn([C@@H](C)c4ccccc4)c(=O)[nH]c3=O)cc(F)cc12 is reported as 3.2% (RET; enzyme activity; inhibitor; 0.1 µM).
The remaining binding of Cc1nn(C)cc1-c1nc2c(N3CCN(Cc4ccc(Cl)cc4)CC3)c(Cl)cnc2[nH]1 is reported as 22% (RET V804M; binding; competition with immobilised ligand; 1 µM).
CC(C)(C)c1cc(C=C(C#N)C#N)cc(Br)c1O gave a remaining activity of 98.2% (RET; enzyme activity; inhibitor; 0.5 µM).
With Nc1ncc(-c2nc(N3CCOCC3)nc(N3CCOCC3)n2)c(C(F)F)n1 the remaining binding was 73% (RET V804M; binding; competition with immobilised ligand; 10 µM).
With C#Cc1n[nH]c2c(-c3cn([C@@H](C)c4ccccn4)c(=O)[nH]c3=O)cc(F)cc12 the inhibition was -0.3% (RET V804M; enzyme activity; inhibitor; 0.1 µM).
The remaining binding of N#CC1(c2ccccn2)CCN(Cc2cc(C(=O)O)c(=O)n3ccccc23)CC1 is reported as 100% (Proto-oncogene tyrosine-protein kinase receptor Ret (RET, Homo sapiens, UniProt P07949, V804L); cell-free assay; competition with immobilised ligand; 1 µM).
For O=C(Cn1cc(C=C2C(=O)NC(=O)NC2=O)c2ccccc21)Nc1ccccc1, the remaining activity was 110% (RET; enzyme activity; inhibitor; radiometric; 10 µM).
Cn1cncc1[C@@](O)(COc1ccc(C#N)cc1-c1ccc(OC(F)(F)F)cc1)c1ccc(C#N)cc1 gave a remaining binding of 98% (Proto-oncogene tyrosine-protein kinase receptor Ret (RET, Homo sapiens, UniProt P07949, M918T); cell-free assay; competition with immobilised ligand; 1 µM).
With Cn1cc(-c2cccc(N3CCc4c(sc5c4CC(C)(C)C5)C3=O)c2CO)cc(Nc2ccncn2)c1=O the inhibition was 14% (RET; enzyme activity; inhibitor; 1 µM).
